Laboratory results reported in ChEMBL document CHEMBL1129287, “Substituted xanthines, pteridinediones, and related compounds as potential antiinflammatory agents. Synthesis and biological evaluation of inhibitors of tumor necrosis factor alpha” (J Med Chem, 1996).

Tested on: Mus musculus
Test: Percent protection against TNF-alpha induced leukopenia in mice at a dose of 50 mg/Kg
Type: functional
Method in brief: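 Mice given compound intraperitoneally in 250 uL saline, then 60 min later […] LPS in saline, ip. Blood was taken 2 h after LPS by retro-orbital puncture into heparinized tubes. Nucleated cells were counted, with neutrophil content as the leukopenia read-out.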

CCCn1c(=O)n(CCCC(=O)OCC)c(=O)c2nccnc21
Protection: 60%
